In data set [1] the target is T1, NAD-dependent protein deacylase sirtuin-6 (Homo sapiens, UniProt Q8N6T7). The data set can be described thus: Activation of N-terminal his-tagged human SIRT6 expressed in Escherichia coli M15 [pREP4] assessed as increase in peptide demyristoylation at 20 uM incubated for 120 mins using Ac-EALPKK(Myr)-AMC substrate by FDL assay relative to control. The method, boiled down: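 Demyristoylation: 1 µM recombinant SIRT6 preincubated with compound for 20 min at 37 °C in 50 mM Tris-HCl pH 8.0, BSA 1 mg/mL, 1 mM DTT, with 10 µM Ac-EALPKK(Myr)-AMC. Started with 1 mM NAD and run 120 min at 37 °C. Developed 120 min at 37 °C with 5 mg/mL trypsin/8 mM nicotinamide. Fluorescence read. Mean ± s.d., triplicate wells, three independent experiments.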

Data set [2] deals with T1, NAD-dependent protein deacylase sirtuin-6. The data set can be described thus: Binding affinity to N-terminal his-tagged human SIRT6 expressed in Escherichia coli M15 [pREP4] by ITC assay. An outline of the steps:
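ITC at 25 °C in 20 mM HEPES pH 7.5, 100 mM NaCl, 2 mM DTT. SIRT6 (400 µM) injected into a cell holding activator (80 µM). Kd derived from the binding isotherm.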

The target is the same in data set [3]. Put plainly: Binding affinity to N-terminal his-tagged human SIRT6 expressed in Escherichia coli M15 [pREP4] by SPR assay.
A further data set concerns HepG2. Put plainly: Antiproliferative activity against human HepG2 cells assessed as reduction in cell viability incubated for 72 hrs by MTT assay. Type of data set: functional, cell-based.
The next data set relates to SW-620. Put plainly: Antiproliferative activity against human SW620 cells assessed as reduction in cell viability incubated for 72 hrs by MTT assay. The class given is functional, cell-based.
Data set [4] relates to PANC-1. Put plainly: Inhibition of colony formation in human PANC1 cells incubated for 9 to 18 days by crystal violet staining based assay. Type of data set: functional, cell-based. An outline of the steps:
(§1)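 Cells are seeded per well at the line-specific density: BXPC-3 750, PANC-1 500, AsPC-1 2200, MIAPaCa-2 500. Compound at several concentrations is added after 24 h. Incubation runs 9–18 days (BXPC-3 18 days, PANC-1 14 days). Cells are then fixed with 4% paraformaldehyde and stained with crystal violet, and colonies of more than 50 cells are counted.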

For a further data set, the system named is MIA PaCa-2. The data set can be described thus: Inhibition of colony formation in human MIAPaCa2 cells incubated for 9 to 18 days by crystal violet staining based assay. Type of data set: functional, cell-based. The method, boiled down: as §1
The subject of data set [5] is PANC-1. Put plainly: Antiproliferative activity against human PANC1 cells at 3.3 to 10 uM incubated for 24 hrs by EdU incorporation assay. Type of data set: functional, cell-based. The method, boiled down:
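Cells seeded per well at 8000 (BXPC-3) or 4600 (PANC-1), then treated with a concentration series for 24 h. EdU incorporation detected with an EdU-Apollo kit, with Hoechst counterstain. EdU-positive cells counted by high-content imaging across 10 fields.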

Data set [6] has as its target T1, NAD-dependent protein deacylase sirtuin-6. Put plainly: Binding affinity to SIRT6 in human BxPC3 cells assessed as protection of SIRT6 protein from temperature-dependent degradation at 25 uM incubated for 72 hrs by CETSA. The class given is cell-based. The following applies: BXPC-3. The method, boiled down:
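Cells treated with compound (25 μM) or DMSO for 72 h, washed, resuspended in PBS with protease inhibitor cocktail, split into aliquots heated 3 min at a temperature gradient. Lysed by three freeze–thaw cycles, centrifuged at 4 °C for 15 min; soluble SIRT6 in supernatant detected by western blot. Triplicate.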

The target is the same in data set [7]. Put plainly: […] in human PANC1 cells assessed as reduction in H3K56ac levels incubated for 72 hrs by Western blot analysis. The note with it: PANC-1. The class given is cell-based. The method, boiled down: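 Cells incubated 72 h with various compound concentrations; whole-cell RIPA lysates with protease inhibitors, BCA-normalised, separated on 12% SDS-PAGE, transferred to PVDF, blocked in 5% milk or BSA. Probed 10 h at 4 °C with antibodies to SIRT6, acetyl-H3K9/K18/K56, total H3, Lin28b, Myc, IGF2BP3, β-actin; HRP secondary, chemiluminescent detection.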

The nature of data set [8]: Toxicity in BALB/c nude mouse xenografted with human PANC1 cells assessed as induction of toxicity symptoms at 100 to 150 mg/kg/day, po for 30 days. The class given is organism-based, PANC-1. The following applies: in vivo, 720 h. The method, boiled down:
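Female BALB/c nude mice, 6–8 weeks old, received 5×10⁶–1×10⁷ PANC-1 cells subcutaneously in the right flank. Once tumors reached 130–150 mm³, mice were randomized (n = 6) to vehicle or 100 or 150 mg/kg/d given orally for 30 days. Body weight and toxicity were monitored against the vehicle group.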

Data set [9] addresses T1, NAD-dependent protein deacylase sirtuin-6. The data set can be described thus: In-vivo activation of SIRT6 in BALB/c nude mouse xenografted with human PANC1 cells assessed as reduction in H3K9Ac expression at 150 mg/kg/day, po for 30 days by IHC analysis. Type of data set: functional, organism-based. The following applies: PANC-1. The method, boiled down:
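Female BALB/c nude mice (6–8 weeks) bearing subcutaneous PANC-1 xenografts (5×10⁶–1×10⁷ cells, right flank), randomised at 130–150 mm³ tumours; oral dosing daily for 30 days versus vehicle (n=6). Tumour tissue stained by immunohistochemistry.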

Data set [10] in a line: AUC (0 to infinity) in Sprague-Dawley rat at 10 mg/kg, po after 0.083 to 24 hrs by LC-MS/MS analysis. The class given is ADME, organism-based. Further details: dose 10 mg/kg, time infinity, route oral. The note with it: in vivo. The method, boiled down:
(§2)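 Male Sprague-Dawley rats, 6-8 weeks old. Dosing solution of 10 (PO) or 2 (IV) mg/mL in 5% DMSO, 10% Solutol and 85% saline, pH 7. Blood taken by cardiac puncture at 0.083–24 h (PO) or 0.25–24 h (IV). Plasma levels measured by LC-MS/MS. Values are mean ± SD, n = 3.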

Data set [11] can be described thus: Clearance in Sprague-Dawley rat at 2 mg/kg, iv after 0.25 to 24 hrs by LC-MS/MS analysis. Type of data set: ADME, organism-based. The following applies: in vivo. An outline of the steps: as §2
A short description of data set [12]: Cmax in Sprague-Dawley rat at 2 mg/kg, iv after 0.25 to 24 hrs by LC-MS/MS analysis. Type of data set: ADME, organism-based. Further details: dose 2 mg/kg, route intravenous. The following applies: in vivo. An outline of the steps: as §2
In data set [13] the target is NAD-dependent protein deacetylase sirtuin-3, mitochondrial (Homo sapiens, UniProt Q9NTG7). The data set can be described thus: Inhibition of SIRT3 (unknown origin) by FDL assay. An outline of the steps: (§3)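 SIRT3 and SIRT5 tested by an outsourced FDL fluorogenic deacetylase assay, each from a different contract provider. The IC50 was determined for each enzyme, with concentrations going up to 200 μM.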

Data set [14] deals with NAD-dependent protein deacylase sirtuin-5, mitochondrial (Homo sapiens, UniProt Q9NXA8). Put plainly: Inhibition of SIRT5 (unknown origin) by FDL assay. An outline of the steps: as §3
A further data set has as its target Histone deacetylase 1 (Homo sapiens, UniProt Q13547). Put plainly: Inhibition of HDAC1 (unknown origin) by FDL assay. The method, boiled down: (§4)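 Selectivity testing by FDL assay at concentrations up to 200 µM. SIRT1-2 assays run by an outside contract provider. Values reported as IC50.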
The target in the next data set is Histone deacetylase 3 (Homo sapiens, UniProt O15379). The data set can be described thus: Inhibition of HDAC3 (unknown origin) by FDL assay. The method, boiled down:
as §4

A further data set deals with Histone deacetylase 4 (Homo sapiens, UniProt P56524). The data set can be described thus: Inhibition of HDAC4 (unknown origin) by FDL assay. An outline of the steps:
as §4

The next data set deals with Histone deacetylase 7 (Homo sapiens, UniProt Q8WUI4). The data set can be described thus: Inhibition of HDAC7 (unknown origin) by FDL assay. The method, boiled down:
as §4

In data set [15] the target is Polyamine deacetylase HDAC10 (Homo sapiens, UniProt Q969S8). Put plainly: Inhibition of HDAC10 (unknown origin) by FDL assay. The method, boiled down: as §4

Molecules are shown by their SMILES. Active and inactive are the calls of the source. The calls are words filed in the database; no cut-off is given here. A value given as a limit tells only on which side of the number the result lay.

T1 sequence (Q8N6T7 whole entry): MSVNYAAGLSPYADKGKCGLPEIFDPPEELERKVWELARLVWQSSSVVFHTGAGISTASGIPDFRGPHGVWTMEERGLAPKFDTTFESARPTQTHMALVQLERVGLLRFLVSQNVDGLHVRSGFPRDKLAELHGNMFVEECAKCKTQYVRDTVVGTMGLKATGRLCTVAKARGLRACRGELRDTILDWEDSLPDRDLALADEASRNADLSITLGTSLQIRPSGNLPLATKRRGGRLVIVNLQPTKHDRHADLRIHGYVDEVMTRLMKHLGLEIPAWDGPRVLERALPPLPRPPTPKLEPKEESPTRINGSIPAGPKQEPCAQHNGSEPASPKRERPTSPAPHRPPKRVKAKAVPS
Chain of Histone deacetylase 3 (O15379 whole entry): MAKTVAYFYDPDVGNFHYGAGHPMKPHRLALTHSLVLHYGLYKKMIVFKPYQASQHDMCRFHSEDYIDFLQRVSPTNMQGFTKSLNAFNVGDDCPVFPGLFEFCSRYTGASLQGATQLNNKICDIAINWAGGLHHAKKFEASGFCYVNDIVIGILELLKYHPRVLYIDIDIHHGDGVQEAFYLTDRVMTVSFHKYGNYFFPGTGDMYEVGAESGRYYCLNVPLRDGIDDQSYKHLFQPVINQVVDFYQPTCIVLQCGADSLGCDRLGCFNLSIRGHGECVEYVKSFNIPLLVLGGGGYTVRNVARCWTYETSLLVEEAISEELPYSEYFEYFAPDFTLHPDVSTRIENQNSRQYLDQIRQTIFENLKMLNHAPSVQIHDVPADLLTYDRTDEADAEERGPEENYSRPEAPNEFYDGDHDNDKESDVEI
Chain of NAD-dependent protein deacetylase sirtuin-3, mitochondrial (Q9NTG7 whole entry): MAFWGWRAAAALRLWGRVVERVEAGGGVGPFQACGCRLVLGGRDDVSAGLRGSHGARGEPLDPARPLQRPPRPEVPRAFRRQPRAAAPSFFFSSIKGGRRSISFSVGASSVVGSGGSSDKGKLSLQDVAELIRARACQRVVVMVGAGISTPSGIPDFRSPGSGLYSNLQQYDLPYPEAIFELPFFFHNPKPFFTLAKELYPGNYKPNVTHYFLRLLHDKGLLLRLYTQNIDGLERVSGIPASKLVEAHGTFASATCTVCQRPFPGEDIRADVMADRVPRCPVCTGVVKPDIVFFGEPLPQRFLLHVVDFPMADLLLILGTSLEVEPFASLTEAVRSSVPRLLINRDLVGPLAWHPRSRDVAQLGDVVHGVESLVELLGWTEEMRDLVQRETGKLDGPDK
Chain of Histone deacetylase 7 (Q8WUI4 whole entry): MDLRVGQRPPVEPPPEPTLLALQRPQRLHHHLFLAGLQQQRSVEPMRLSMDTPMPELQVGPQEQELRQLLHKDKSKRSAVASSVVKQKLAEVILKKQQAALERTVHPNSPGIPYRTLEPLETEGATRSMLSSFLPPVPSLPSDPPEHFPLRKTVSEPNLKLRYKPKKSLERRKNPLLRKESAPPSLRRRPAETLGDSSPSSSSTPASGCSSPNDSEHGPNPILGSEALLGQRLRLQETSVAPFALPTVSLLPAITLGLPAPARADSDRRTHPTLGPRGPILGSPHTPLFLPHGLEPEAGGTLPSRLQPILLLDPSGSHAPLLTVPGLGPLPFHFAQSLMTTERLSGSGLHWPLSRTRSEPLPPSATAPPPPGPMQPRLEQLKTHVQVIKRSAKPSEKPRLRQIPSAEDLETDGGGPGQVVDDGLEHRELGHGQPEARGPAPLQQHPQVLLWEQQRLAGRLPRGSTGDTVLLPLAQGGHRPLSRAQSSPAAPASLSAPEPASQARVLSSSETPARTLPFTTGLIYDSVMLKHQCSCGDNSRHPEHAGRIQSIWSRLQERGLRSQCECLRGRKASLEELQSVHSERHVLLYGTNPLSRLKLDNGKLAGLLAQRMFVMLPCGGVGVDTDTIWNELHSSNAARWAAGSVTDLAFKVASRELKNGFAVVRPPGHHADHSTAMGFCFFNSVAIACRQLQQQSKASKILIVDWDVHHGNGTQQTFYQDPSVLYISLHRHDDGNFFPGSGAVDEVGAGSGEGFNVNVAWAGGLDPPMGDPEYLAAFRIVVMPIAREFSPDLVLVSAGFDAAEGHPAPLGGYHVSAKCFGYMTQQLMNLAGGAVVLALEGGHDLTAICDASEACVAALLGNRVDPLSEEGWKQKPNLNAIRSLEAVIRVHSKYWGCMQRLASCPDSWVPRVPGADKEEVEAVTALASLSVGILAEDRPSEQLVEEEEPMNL
Chain of Polyamine deacetylase HDAC10 (Q969S8 whole entry): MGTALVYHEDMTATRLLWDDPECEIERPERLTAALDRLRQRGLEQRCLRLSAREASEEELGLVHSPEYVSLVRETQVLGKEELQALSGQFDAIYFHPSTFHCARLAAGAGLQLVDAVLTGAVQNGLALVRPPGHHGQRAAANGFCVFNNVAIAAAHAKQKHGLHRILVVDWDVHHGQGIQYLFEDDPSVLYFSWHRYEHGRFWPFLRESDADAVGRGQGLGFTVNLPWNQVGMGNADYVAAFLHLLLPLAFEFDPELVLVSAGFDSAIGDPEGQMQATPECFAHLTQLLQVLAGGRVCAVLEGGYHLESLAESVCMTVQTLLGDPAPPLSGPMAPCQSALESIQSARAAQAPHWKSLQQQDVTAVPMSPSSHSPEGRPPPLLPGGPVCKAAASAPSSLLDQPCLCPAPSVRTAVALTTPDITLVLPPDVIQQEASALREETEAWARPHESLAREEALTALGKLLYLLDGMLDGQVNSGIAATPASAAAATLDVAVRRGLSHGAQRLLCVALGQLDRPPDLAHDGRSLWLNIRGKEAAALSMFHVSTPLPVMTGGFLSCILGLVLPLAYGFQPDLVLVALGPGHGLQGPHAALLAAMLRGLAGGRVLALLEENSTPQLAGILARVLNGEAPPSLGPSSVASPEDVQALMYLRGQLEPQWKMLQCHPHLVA
Chain of Histone deacetylase 1 (Q13547 whole entry): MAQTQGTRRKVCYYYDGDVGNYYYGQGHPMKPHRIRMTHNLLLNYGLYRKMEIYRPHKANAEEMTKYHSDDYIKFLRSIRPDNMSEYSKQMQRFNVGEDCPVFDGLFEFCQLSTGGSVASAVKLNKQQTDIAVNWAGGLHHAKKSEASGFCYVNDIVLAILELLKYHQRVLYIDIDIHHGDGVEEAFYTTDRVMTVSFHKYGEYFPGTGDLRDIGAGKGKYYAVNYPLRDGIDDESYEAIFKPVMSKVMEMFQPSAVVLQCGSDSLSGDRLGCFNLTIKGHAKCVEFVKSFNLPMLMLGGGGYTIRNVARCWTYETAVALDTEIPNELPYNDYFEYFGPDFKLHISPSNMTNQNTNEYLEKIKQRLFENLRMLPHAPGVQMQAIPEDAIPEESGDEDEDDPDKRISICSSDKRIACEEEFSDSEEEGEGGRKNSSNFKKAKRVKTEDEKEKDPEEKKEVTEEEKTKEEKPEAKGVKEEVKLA
Chain of Histone deacetylase 4 (P56524 whole entry): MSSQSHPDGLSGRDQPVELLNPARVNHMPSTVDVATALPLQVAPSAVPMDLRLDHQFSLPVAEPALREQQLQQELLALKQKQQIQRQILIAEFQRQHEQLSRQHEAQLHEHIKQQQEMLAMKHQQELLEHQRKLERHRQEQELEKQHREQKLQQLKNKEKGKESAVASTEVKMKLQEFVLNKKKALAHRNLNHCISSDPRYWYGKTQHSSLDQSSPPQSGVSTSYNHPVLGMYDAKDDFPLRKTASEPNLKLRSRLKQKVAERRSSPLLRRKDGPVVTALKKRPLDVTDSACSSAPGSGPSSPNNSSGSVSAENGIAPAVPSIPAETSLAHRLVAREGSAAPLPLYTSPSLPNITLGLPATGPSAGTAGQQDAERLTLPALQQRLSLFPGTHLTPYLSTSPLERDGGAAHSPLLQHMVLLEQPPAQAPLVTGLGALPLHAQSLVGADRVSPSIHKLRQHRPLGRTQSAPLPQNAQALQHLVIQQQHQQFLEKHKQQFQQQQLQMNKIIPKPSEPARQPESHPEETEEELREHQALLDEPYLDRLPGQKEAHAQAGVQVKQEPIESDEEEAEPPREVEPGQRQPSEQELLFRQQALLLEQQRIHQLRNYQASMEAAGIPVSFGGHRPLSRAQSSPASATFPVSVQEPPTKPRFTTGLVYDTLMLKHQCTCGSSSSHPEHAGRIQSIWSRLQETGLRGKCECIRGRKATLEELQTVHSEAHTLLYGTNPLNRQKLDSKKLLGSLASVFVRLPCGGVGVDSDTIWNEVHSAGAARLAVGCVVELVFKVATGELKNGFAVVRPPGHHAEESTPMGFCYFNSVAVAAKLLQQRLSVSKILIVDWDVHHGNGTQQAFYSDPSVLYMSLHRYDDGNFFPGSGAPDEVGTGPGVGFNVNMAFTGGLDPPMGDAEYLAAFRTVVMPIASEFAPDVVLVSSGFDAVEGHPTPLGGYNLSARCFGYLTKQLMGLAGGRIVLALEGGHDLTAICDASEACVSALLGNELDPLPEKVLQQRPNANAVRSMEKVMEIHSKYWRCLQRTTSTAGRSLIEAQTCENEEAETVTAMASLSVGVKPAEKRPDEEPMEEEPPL
Chain of NAD-dependent protein deacylase sirtuin-5, mitochondrial (Q9NXA8 whole entry): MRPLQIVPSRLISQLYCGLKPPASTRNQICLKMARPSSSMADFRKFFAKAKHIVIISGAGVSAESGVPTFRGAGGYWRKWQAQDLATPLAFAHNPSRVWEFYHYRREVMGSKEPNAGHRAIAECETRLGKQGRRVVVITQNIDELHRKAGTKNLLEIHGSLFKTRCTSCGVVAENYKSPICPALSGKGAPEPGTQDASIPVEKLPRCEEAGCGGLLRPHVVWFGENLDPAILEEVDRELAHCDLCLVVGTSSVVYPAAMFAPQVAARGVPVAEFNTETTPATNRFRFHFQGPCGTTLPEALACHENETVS

Regarding `O=C(NC(c1ccccc1)c1ccccc1)c1cc(-c2cc3ccccc3o2)nc2ccccc12`, the Activity is 1230% in data set [1] and “Non-Toxic” in data set [8]. Further, the Kd in data set [2] is 8.85 µM; in [3], 5.52 µM. In addition, the result (in the data set on HepG2; with SW-620; with PANC-1 [5]; in [6]; in [9]) was Active. Besides, the inhibition entry (in the data set on PANC-1 [4]; in the data set with MIA PaCa-2; in data set [7]) was “Dose-dependent effect” in each case. In addition, the AUC in [10] was 755.57 ng·mL·h. Moreover, the CL in [11] stood at 10 mL/min/kg. In data set [12], this compound gave a Cmax of 5120 ng/mL. Besides, the IC50 (in [13]; in [14]; against Histone deacetylase 1; at Histone deacetylase 3; at Histone deacetylase 4; at Histone deacetylase 7) was more than 200 µM throughout. This compound yielded an IC50 in data set [15] of more than 200 µM.

For the origin of these results see ChEMBL document CHEMBL4622973, “Discovery of Potent Small-Molecule SIRT6 Activators: Structure-Activity Relationship and Anti-Pancreatic Ductal Adenocarcinoma Activity” (J Med Chem, 2020).
